ChEMBL document CHEMBL1149144, “Structure-based design of potent retinoid X receptor alpha agonists” (J Med Chem, 2004)

How the values were obtained:
[1] = target: T1, Retinoic acid receptor RXR-alpha (Homo sapiens, UniProt P19793); assay: Effective concentration for Retinoid X receptor alpha activity in CV-1 cells; format: functional, cell-based
T1 sequence (P19793 whole entry): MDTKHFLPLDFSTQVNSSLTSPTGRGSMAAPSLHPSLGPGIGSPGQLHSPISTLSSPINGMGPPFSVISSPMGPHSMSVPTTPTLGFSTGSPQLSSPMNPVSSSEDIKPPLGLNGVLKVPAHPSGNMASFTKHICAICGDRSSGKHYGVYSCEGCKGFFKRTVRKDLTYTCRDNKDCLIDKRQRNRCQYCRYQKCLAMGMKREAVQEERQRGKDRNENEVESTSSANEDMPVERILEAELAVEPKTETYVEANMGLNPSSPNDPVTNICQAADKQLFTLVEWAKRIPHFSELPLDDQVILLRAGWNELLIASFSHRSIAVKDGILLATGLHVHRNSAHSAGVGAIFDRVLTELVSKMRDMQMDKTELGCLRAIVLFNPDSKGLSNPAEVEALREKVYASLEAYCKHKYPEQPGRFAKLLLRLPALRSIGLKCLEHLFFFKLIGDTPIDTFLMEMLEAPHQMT
Summary of the method: (§1)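 CV-1 monkey kidney cells transiently transfected with a full-length hRXRα expression vector (RXRα) or a GAL4-hRARα vector (RARα), each with an RXRα- or RARα-responsive reporter gene construct. Top concentration 10 µM; EC50 calculated from the reporter response.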

[2] = target: T2, Retinoic acid receptor alpha (Homo sapiens, UniProt P10276); assay: Binding affinity for retinoic acid receptor alpha (RARalpha), using 9-cis-[3H]-retinoic acid
T2 sequence (P10276 whole entry): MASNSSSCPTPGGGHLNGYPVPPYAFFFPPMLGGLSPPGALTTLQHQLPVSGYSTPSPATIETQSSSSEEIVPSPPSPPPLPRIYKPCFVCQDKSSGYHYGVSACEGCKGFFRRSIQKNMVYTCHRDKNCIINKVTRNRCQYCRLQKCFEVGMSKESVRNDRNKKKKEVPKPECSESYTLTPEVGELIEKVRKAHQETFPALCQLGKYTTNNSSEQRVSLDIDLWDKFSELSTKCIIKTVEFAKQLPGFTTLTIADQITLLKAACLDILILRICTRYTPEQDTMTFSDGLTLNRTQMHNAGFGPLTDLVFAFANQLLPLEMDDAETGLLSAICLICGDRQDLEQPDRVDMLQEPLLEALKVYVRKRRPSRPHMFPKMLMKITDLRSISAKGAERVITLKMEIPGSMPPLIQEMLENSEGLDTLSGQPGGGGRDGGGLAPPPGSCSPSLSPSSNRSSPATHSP
Summary of the method: (§2)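 Scintillation proximity binding assay; Ki from competition of 2.5 nM 9-cis-RA at RXRα and RARα, with test compound up to 10 µM.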

[3] = target: T2, Retinoic acid receptor alpha; assay: Effective concentration for Retinoic acid receptor alpha activity in CV-1 cells; format: functional, cell-based; summary of the method: as §1
[4] = target: T1, Retinoic acid receptor RXR-alpha; assay: Binding affinity for retinoid X receptor alpha (RXRalpha), using 9-cis-[3H]-retinoic acid; summary of the method: as §2
[5] = target: T1, Retinoic acid receptor RXR-alpha; assay: Effective concentration for Retinoid X receptor alpha activity in CV-1 cells; Partial agonist; format: functional, cell-based; summary of the method: as §1
Mus musculus [6] = assay: Antihyperglycemic activity of compound at 100 mg/kg was measured as percent glycosylated hemoglobin in vivo in mice; format: functional
Summary of the method: (§3)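 Male diabetic db/db mice given vehicle or compound in vehicle orally.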

Mus musculus [7] = assay: Effect on aspartate aminotransferase release by liver at 10 mg/kg was measured in vivo in mice; format: functional; summary of the method: as §3
Rattus norvegicus [8] = assay: Effect on percent change in weight of liver to body at 10 mg/kg was measured in vivo in rats; format: functional
Summary of the method: (§4)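 Male Zucker diabetic fatty (ZDF) rats dosed orally with vehicle or compound in vehicle.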

Rattus norvegicus [9] = assay: Antihyperglycemic activity of compound at 30 mg/kg was measured as percent glycosylated hemoglobin in vivo in rats; format: functional; summary of the method: as §4
Rattus norvegicus [10] = assay: Effect on nonesterified free fatty acid at 3 mg/kg was measured in vivo in rats; format: functional; summary of the method: as §4
Mus musculus [11] = assay: Effect on lipid hydrolysis at 30 mg/kg was measured in vivo in mice; format: functional
Summary of the method: (§5)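 Male diabetic db/db mice were given the test agent orally in vehicle, with a vehicle-only control group.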

Rattus norvegicus [12] = assay: Antihyperglycemic activity of compound at 3 mg/kg was determined in vivo in rats; format: functional
Summary of the method: (§6)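 Male Zucker diabetic fatty (ZDF) rats were given the test agent orally in vehicle, with a vehicle-only control group.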

Rattus norvegicus [13] = assay: Effect on nonesterified free fatty acid at 30 mg/kg was measured in vivo in rats; format: functional; summary of the method: as §4
Rattus norvegicus [14] = assay: Effect on aspartate aminotransferase release by liver at 3 mg/kg was measured in vivo in rats; format: functional; summary of the method: as §4
Mus musculus [15] = assay: Effect on lipid hydrolysis at 10 mg/kg was measured in vivo in mice; format: functional; summary of the method: as §5
Rattus norvegicus [16] = assay: Effect on aspartate aminotransferase release by liver at 30 mg/kg was measured in vivo in rats; format: functional; summary of the method: as §4
Rattus norvegicus [17] = assay: Antihyperglycemic activity of compound at 10 mg/kg was measured as percent glycosylated hemoglobin in vivo in rats; format: functional; summary of the method: as §4
Mus musculus [18] = assay: Effect on aspartate aminotransferase release by liver at 30 mg/kg was measured in vivo in mice; format: functional; summary of the method: as §3
Mus musculus [19] = assay: Antihyperglycemic activity of compound at 30 mg/kg was measured as percent glycosylated hemoglobin in vivo in mice; format: functional; summary of the method: as §3
Mus musculus [20] = assay: Effect on nonesterified free fatty acid at 30 mg/kg was measured in vivo in mice; format: functional; summary of the method: as §3
Mus musculus [21] = assay: Antihyperglycemic activity of compound at 100 mg/kg was determined in vivo in mice; format: functional; summary of the method: as §5
Mus musculus [22] = assay: Antihyperglycemic activity of compound at 10 mg/kg was measured as percent glycosylated hemoglobin in vivo in mice; format: functional; summary of the method: as §3
Rattus norvegicus [23] = assay: Effect on percent change in weight of liver to body at 3 mg/kg was measured in vivo in rats; format: functional; summary of the method: as §4
Rattus norvegicus [24] = assay: Effect on lipid hydrolysis at 30 mg/kg was measured in vivo in rats; format: functional; summary of the method: as §6
Mus musculus [25] = assay: Effect on aspartate aminotransferase release by liver at 100 mg/kg was measured in vivo in mice; format: functional; summary of the method: as §3
Mus musculus [26] = assay: Effect on nonesterified free fatty acid at 10 mg/kg was measured in vivo in mice; format: functional; summary of the method: as §3
Mus musculus [27] = assay: Effect on percent change in weight of liver to body at 30 mg/kg was measured in vivo in mice; format: functional; summary of the method: as §3
Rattus norvegicus [28] = assay: Effect on aspartate aminotransferase release by liver at 10 mg/kg was measured in vivo in rats; format: functional; summary of the method: as §4
Rattus norvegicus [29] = assay: Antihyperglycemic activity of compound was determined in vivo in rats; format: functional; summary of the method: as §6
Rattus norvegicus [30] = assay: Effect on nonesterified free fatty acid at 10 mg/kg was measured in vivo in rats; format: functional; summary of the method: as §4
Mus musculus [31] = assay: Antihyperglycemic activity of compound at 10 mg/kg was determined in vivo in mice; format: functional; summary of the method: as §5
Mus musculus [32] = assay: Antihyperglycemic activity of compound at 30 mg/kg was determined in vivo in mice; format: functional; summary of the method: as §5
Rattus norvegicus [33] = assay: Effect on percent change in weight of liver to body at 30 mg/kg was measured in vivo in rats; format: functional; summary of the method: as §4
Mus musculus [34] = assay: Effect on percent change in weight of liver to body at 100 mg/kg was measured in vivo in mice; format: functional; summary of the method: as §3
Rattus norvegicus [35] = assay: Effect on lipid hydrolysis at 10 mg/kg was measured in vivo in rats; format: functional; summary of the method: as §6
Mus musculus [36] = assay: Effect on percent change in weight of liver to body at 10 mg/kg was measured in vivo in mice; format: functional; summary of the method: as §3
Rattus norvegicus [37] = assay: Effect on lipid hydrolysis at 3 mg/kg was measured in vivo in rats; format: functional; summary of the method: as §6
Rattus norvegicus [38] = assay: Antihyperglycemic activity of compound at 3 mg/kg was measured as percent glycosylated hemoglobin in vivo in rats; format: functional; summary of the method: as §4
Mus musculus [39] = assay: Effect on lipid hydrolysis at 100 mg/kg was measured in vivo in mice; format: functional; summary of the method: as §5
Mus musculus [40] = assay: Effect on nonesterified free fatty acid at 100 mg/kg was measured in vivo in mice; format: functional; summary of the method: as §3
Rattus norvegicus [41] = assay: Antihyperglycemic activity of compound at 10 mg/kg was determined in vivo in rats; format: functional; summary of the method: as §6

## Cc1oc(/C=C/C(=O)O)cc1Cc1ccc2c(c1)C(C)(C)CCC2(C)C
[1]
  EC50: 0.106 µM
[2]
  Ki: > 1 µM
[3]
  EC50: > 10 µM
[4]
  Ki: 0.158 µM

## CC1(C)CCC(C)(C)c2cc(C3CCCc4sc(/C=C/C(=O)O)cc43)ccc21 (stereo not given)
[1]
  EC50: 0.02 µM
[2]
  Ki: > 1 µM
[3]
  EC50: > 10 µM
[4]
  Ki: 0.04 µM

## O=C1NC(=O)/C(=C/c2ccc(-c3cccc(C(F)(F)F)c3)o2)S1
[4]
  Ki: 7.4 µM

## CC1(C)CCC(C)(C)c2cc(Cc3coc(/C=C/C(=O)O)c3)ccc21
[2]
  Ki: > 1 µM
[4]
  Ki: 0.138 µM

## CC1(C)CCC(C)(C)c2cc(C3CCCc4oc(/C=C/C(=O)O)nc43)ccc21 (stereo not given)
[1]
  EC50: 0.042 µM
[2]
  Ki: > 1 µM
[4]
  Ki: 0.158 µM

## CCCOc1cc2c(cc1C1CCCc3oc(/C=C/C(=O)O)cc31)C(C)(C)CCC2(C)C (stereo not given)
[2]
  Ki: > 1 µM
[3]
  EC50: > 10 µM
[5]
  EC50: 0.137 µM
[4]
  Ki: 0.1 µM

## CC1(C)CCC(C)(C)c2cc(C3CCCc4oc(/C=C/C(=O)O)cc43)ccc21 (racemic)
Mus musculus [6]
  Activity: 8.51%
Mus musculus [7]
  Activity: 137 U l-1
Rattus norvegicus [8]
  Activity: 6.56%
Rattus norvegicus [9]
  Activity: 7.04%
Rattus norvegicus [10]
  Activity: 0.8 m equiv l-1
Mus musculus [11]
  Activity: 83 mg/dL
Rattus norvegicus [12]
  Activity: 147 mg/dL
Rattus norvegicus [13]
  Activity: 0.38 m equiv l-1
Rattus norvegicus [14]
  Activity: 98 U l-1
Mus musculus [15]
  Activity: 91 mg/dL
Rattus norvegicus [16]
  Activity: 136 U l-1
Rattus norvegicus [17]
  Activity: 7.44%
Mus musculus [18]
  Activity: 116 U l-1
[1]
  EC50: 0.003 µM
Mus musculus [19]
  Activity: 8.84%
Mus musculus [20]
  Activity: 0.56 m equiv l-1
Mus musculus [21]
  Activity: 233 mg/dL
Mus musculus [22]
  Activity: 9.41%
Rattus norvegicus [23]
  Activity: 5.74%
Rattus norvegicus [24]
  Activity: 1353 mg/dL
Mus musculus [25]
  Activity: 158 U l-1
Mus musculus [26]
  Activity: 0.45 m equiv l-1
Mus musculus [27]
  Activity: 8.58%
Rattus norvegicus [28]
  Activity: 108 U l-1
Rattus norvegicus [29]
  Activity: 118 mg/dL
Rattus norvegicus [30]
  Activity: 0.49 m equiv l-1
[2]
  Ki: > 1 µM
Mus musculus [31]
  Activity: 346 mg/dL
Mus musculus [32]
  Activity: 309 mg/dL
Rattus norvegicus [33]
  Activity: 7.06%
[3]
  EC50: > 10 µM
Mus musculus [34]
  Activity: 9.33%
Rattus norvegicus [35]
  Activity: 2199 mg/dL
Mus musculus [36]
  Activity: 8.23%
Rattus norvegicus [37]
  Activity: 2462 mg/dL
Rattus norvegicus [38]
  Activity: 7.75%
Mus musculus [39]
  Activity: 62 mg/dL
Mus musculus [40]
  Activity: 0.4 m equiv l-1
[4]
  Ki: 0.006 µM
Rattus norvegicus [41]
  Activity: 129 mg/dL

## CC1(C)CCC(C)(C)c2cc(C3CCCc4oc(/C=C/C(=O)O)cc43)ccc21 (single isomer, unassigned)
[1]
  EC50: 0.04 µM
[2]
  Ki: > 1 µM
[3]
  EC50: > 10 µM
[4]
  Ki: 0.2 µM

## CC1(C)CCC(C)(C)c2cc(C3CCCc4oc(/C=C/C(=O)O)cc43)ccc21 (stereo in doubt)
[1]
  EC50: 0.005 µM
[2]
  Ki: > 1 µM
[3]
  EC50: > 10 µM
[4]
  Ki: 0.005 µM

## CC1(C)CCC(C)(C)c2cc(C3CCCc4oc(/C=C/C(=O)O)cc43)ccc21 (stereo in doubt; 60)
[1]
  EC50: 0.097 µM
[2]
  Ki: > 1 µM
[3]
  EC50: > 0.79 µM
[4]
  Ki: 0.09 µM
